Laboratory results reported in ChEMBL document CHEMBL4689842, “EUbOPEN Chemogenomics Library wave 1” (2021).
“And” between values parts separate entries of the source, which are not always exact repeats. Equal values may be shown once.

Tested on: HEK-293T
Test: Multiplex assay against HEK293T;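 as to Population Tubulin-Different-Phenotype (%): share of the cells with healthy nuclei that show this phenotype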
Type: toxicity, cell-based
Conditions: human
Outline: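 Live cells were stained at seeding with Hoechst33342, BioTracker Green Microtubule Cytoskeleton Dye, MitoTracker Red and Annexin V Alexa Fluor 680, then imaged on a CQ1 microscope at 37°C and 5% CO2 after compound addition. CellPathfinder machine-learning gating split cells into Hoechst high-intensity objects or normal cells. Normal cells were split into healthy, pyknosed or fragmented nuclei, and pyknosed cells into mitotic or apoptotic. Tubulin, mitochondrial-mass and membrane-permeability phenotypes are per cents of healthy-nucleus cells.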

[1] = 12 h, 1 µM, compound concentration 1 uM, replicate 1
[2] = 12 h, 1 µM, compound concentration 1 uM, replicate 2
[3] = 12 h, 10 µM, compound concentration 10 uM, replicate 1
[4] = 12 h, 10 µM, compound concentration 10 uM, replicate 2
[5] = 24 h, 1 µM, compound concentration 1 uM, replicate 1
[6] = 24 h, 1 µM, compound concentration 1 uM, replicate 2
[7] = 24 h, 10 µM, compound concentration 10 uM, replicate 1
[8] = 24 h, 10 µM, compound concentration 10 uM, replicate 2
[9] = 48 h, 10 µM, compound concentration 10 uM, replicate 1
[10] = 48 h, 10 µM, compound concentration 10 uM, replicate 2

CNC(=O)c1ccc(Nc2ncc(C(F)(F)F)c(NCc3nccnc3N(C)S(C)(=O)=O)n2)cc1 [DEFACTINIB]
Population Apoptotic (%) [1]: 27% | Population Fragmented Nuclei (%) [1]: 14% and 16% | Population Healthy Nuclei (%) [1]: 72% and 59% | Population Hoechst High Intensity Objects (%) [1]: 11% and 18% | Population Membrane Permeable-Phenotype (%) [1]: 4% and 6% | Population Mitochondria Different-Phenotype (%) [1]: 6% and 8% | Population Mitotic Cells (%) [1]: 72% and 74% | Population Normal (%) [1]: 88% and 81% | Population Pyknosed Nuclei (%) [1]: 13% and 24% | Total Cell Count [1]: 689 and 588 | Population Apoptotic (%) [2]: 25% and 12% | Population Fragmented Nuclei (%) [2]: 9% and 3% | Population Healthy Nuclei (%) [2]: 84% and 92% | Population Hoechst High Intensity Objects (%) [2]: 3% | Population Membrane Permeable-Phenotype (%) [2]: 2% and 3% | Population Mitochondria Different-Phenotype (%) [2]: 10% and 19% | Population Mitotic Cells (%) [2]: 75% and 87% | Population Normal (%) [2]: 96% | Population Pyknosed Nuclei (%) [2]: 6% and 3% | Total Cell Count [2]: 1140 and 1057 | Population Apoptotic (%) [3]: 27% | Population Fragmented Nuclei (%) [3]: 17% and 16% | Population Healthy Nuclei (%) [3]: 62% and 66% | Population Hoechst High Intensity Objects (%) [3]: 11% and 13% | Population Membrane Permeable-Phenotype (%) [3]: 7% and 4% | Population Mitochondria Different-Phenotype (%) [3]: 12% and 5% | Population Mitotic Cells (%) [3]: 72% | Population Normal (%) [3]: 88% and 86% | Population Pyknosed Nuclei (%) [3]: 20% and 17% | Total Cell Count [3]: 704 and 581 | Population Fragmented Nuclei (%) [4]: 3% and 7% | Population Healthy Nuclei (%) [4]: 90% and 87% | Population Hoechst High Intensity Objects (%) [4]: 5% and 2% | Population Membrane Permeable-Phenotype (%) [4]: 6% and 1% | Population Mitochondria Different-Phenotype (%) [4]: 21% and 10% | Population Mitotic Cells (%) [4]: 78% and 96% | Population Normal (%) [4]: 94% and 97% | Population Pyknosed Nuclei (%) [4]: 6% and 4% | Total Cell Count [4]: 770 and 1490 | Population Apoptotic (%) [5]: 23% and 19% | Population Fragmented Nuclei (%) [5]: 15% and 17% | Population Healthy Nuclei (%) [5]: 77% and 62% | Population Hoechst High Intensity Objects (%) [5]: 6% and 14% | Population Membrane Permeable-Phenotype (%) [5]: 6% | Population Mitochondria Different-Phenotype (%) [5]: 4% and 12% | Population Mitotic Cells (%) [5]: 76% and 80% | Population Normal (%) [5]: 93% and 85% | Population Pyknosed Nuclei (%) [5]: 7% and 19% | Population Tubulin-Different-Phenotype (%) [5]: 10% and 26% | Total Cell Count [5]: 751 and 618 | Population Apoptotic (%) [6]: 14% and 11% | Population Healthy Nuclei (%) [6]: 74% and 91% | Population Hoechst High Intensity Objects (%) [6]: 3% and 5% | Population Membrane Permeable-Phenotype (%) [6]: 3% | Population Mitotic Cells (%) [6]: 85% and 88% | Population Normal (%) [6]: 96% and 94% | Population Pyknosed Nuclei (%) [6]: 3% and 2% | Total Cell Count [6]: 1868 and 1334 | Population Apoptotic (%) [7]: 33% and 18% | Population Fragmented Nuclei (%) [7]: 16% and 15% | Population Healthy Nuclei (%) [7]: 66% and 78% | Population Hoechst High Intensity Objects (%) [7]: 11% and 7% | Population Membrane Permeable-Phenotype (%) [7]: 6% and 4% | Population Mitotic Cells (%) [7]: 66% and 81% | Population Normal (%) [7]: 88% and 92% | Population Tubulin-Different-Phenotype (%) [7]: 24% and 11% | Total Cell Count [7]: 732 and 672 | Population Healthy Nuclei (%) [8]: 90% and 75% | Population Hoechst High Intensity Objects (%) [8]: 3% | Population Membrane Permeable-Phenotype (%) [8]: 8% and 3% | Population Mitotic Cells (%) [8]: 71% and 92% | Population Normal (%) [8]: 96% | Population Pyknosed Nuclei (%) [8]: 4% and 2% | Total Cell Count [8]: 961 and 2290

CCOC(=O)Nc1cc(-c2ccc(C)c(NS(C)(=O)=O)c2)nn2c(C)nnc12
Population Apoptotic (%) [1]: 18% | Population Fragmented Nuclei (%) [1]: 13% | Population Healthy Nuclei (%) [1]: 68% | Population Hoechst High Intensity Objects (%) [1]: 9% | Population Membrane Permeable-Phenotype (%) [1]: 3% | Population Mitochondria Different-Phenotype (%) [1]: 3% | Population Mitotic Cells (%) [1]: 81% | Population Normal (%) [1]: 90% | Population Pyknosed Nuclei (%) [1]: 17% | Population Tubulin-Different-Phenotype (%) [1]: 2% | Total Cell Count [1]: 561 | Population Apoptotic (%) [2]: 12% | Population Fragmented Nuclei (%) [2]: 10% | Population Healthy Nuclei (%) [2]: 87% | Population Hoechst High Intensity Objects (%) [2]: 2% | Population Membrane Permeable-Phenotype (%) [2]: 0% | Population Mitochondria Different-Phenotype (%) [2]: 6% | Population Mitotic Cells (%) [2]: 87% | Population Normal (%) [2]: 97% | Population Pyknosed Nuclei (%) [2]: 2% | Population Tubulin-Different-Phenotype (%) [2]: 0% | Total Cell Count [2]: 1857 | Population Apoptotic (%) [3]: 44% and 28% | Population Fragmented Nuclei (%) [3]: 19% and 8% | Population Hoechst High Intensity Objects (%) [3]: 12% and 6% | Population Membrane Permeable-Phenotype (%) [3]: 0% and 2% | Population Mitotic Cells (%) [3]: 55% and 71% | Population Normal (%) [3]: 88% and 93% | Total Cell Count [3]: 275 and 719 | Population Apoptotic (%) [4]: 4% and 3% | Population Fragmented Nuclei (%) [4]: 16% | Population Healthy Nuclei (%) [4]: 79% and 50% | Population Hoechst High Intensity Objects (%) [4]: 3% and 4% | Population Mitochondria Different-Phenotype (%) [4]: 6% and 8% | Population Mitotic Cells (%) [4]: 95% and 96% | Population Normal (%) [4]: 96% and 95% | Population Tubulin-Different-Phenotype (%) [4]: 1% | Population Apoptotic (%) [5]: 13% | Population Fragmented Nuclei (%) [5]: 11% | Population Healthy Nuclei (%) [5]: 78% | Population Hoechst High Intensity Objects (%) [5]: 7% | Population Membrane Permeable-Phenotype (%) [5]: 4% | Population Mitochondria Different-Phenotype (%) [5]: 2% | Population Mitotic Cells (%) [5]: 86% | Population Normal (%) [5]: 92% | Population Pyknosed Nuclei (%) [5]: 9% | Population Tubulin-Different-Phenotype (%) [5]: 0% | Total Cell Count [5]: 702 | Population Apoptotic (%) [6]: 6% | Population Fragmented Nuclei (%) [6]: 32% | Population Healthy Nuclei (%) [6]: 65% | Population Hoechst High Intensity Objects (%) [6]: 4% | Population Membrane Permeable-Phenotype (%) [6]: 0% | Population Mitochondria Different-Phenotype (%) [6]: 1% | Population Mitotic Cells (%) [6]: 93% | Population Normal (%) [6]: 95% | Population Pyknosed Nuclei (%) [6]: 2% | Total Cell Count [6]: 3024 | Population Apoptotic (%) [7]: 42% and 17% | Population Fragmented Nuclei (%) [7]: 16% and 17% | Population Healthy Nuclei (%) [7]: 34% and 77% | Population Hoechst High Intensity Objects (%) [7]: 9% and 6% | Population Membrane Permeable-Phenotype (%) [7]: 1% and 6% | Population Mitotic Cells (%) [7]: 57% and 82% | Population Normal (%) [7]: 90% and 93% | Population Tubulin-Different-Phenotype (%) [7]: 1% and 2% | Population Healthy Nuclei (%) [8]: 68% and 53% | Population Hoechst High Intensity Objects (%) [8]: 2% and 5% | Population Mitochondria Different-Phenotype (%) [8]: 1% | Population Mitotic Cells (%) [8]: 98% and 95% | Population Normal (%) [8]: 97% and 94% | Population Apoptotic (%) [9]: 38% | Population Fragmented Nuclei (%) [9]: 19% | Population Healthy Nuclei (%) [9]: 48% | Population Hoechst High Intensity Objects (%) [9]: 11% | Population Membrane Permeable-Phenotype (%) [9]: 1% | Population Mitochondria Different-Phenotype (%) [9]: 4% | Population Mitotic Cells (%) [9]: 61% | Population Normal (%) [9]: 88% | Population Pyknosed Nuclei (%) [9]: 32% | Population Tubulin-Different-Phenotype (%) [9]: 1% | Total Cell Count [9]: 380 | Population Apoptotic (%) [10]: 4% | Population Fragmented Nuclei (%) [10]: 9% | Population Healthy Nuclei (%) [10]: 83% | Population Hoechst High Intensity Objects (%) [10]: 2% | Population Mitochondria Different-Phenotype (%) [10]: 0% | Population Mitotic Cells (%) [10]: 95% | Population Normal (%) [10]: 97% | Population Pyknosed Nuclei (%) [10]: 7% | Population Tubulin-Different-Phenotype (%) [10]: 0% | Total Cell Count [10]: 566
